Publication PMC2718129 (Molecular cancer therapeutics, 2009)
Where “and” joins values, the source holds several entries; their conditions need not be identical. Identical values can stand only once. Like-named read-outs stand apart in the source and are kept apart here.

How the values were obtained:
p110γ = p110γ (Homo sapiens, UniProt P48736); assay: Phosphatidylinositide 3-kinase scintillation proximity assay, p110γ; format: biochemical; conditions: read-out: IC50 against p110γ; 1 μmol/L ATP
[1] = tested on: U87MG human glioblastoma xenografts; assay: U87MG glioblastoma xenograft efficacy study; format: in vivo, athymic mice; conditions: for T/C (final tumor weights) / tumor growth inhibition: U87MG xenografts; for tolerability of doses: i.p. dosing for 14 days
[2] = Pharmacokinetics of PI-540 and PI-620 in BALB/c mice; format: in vivo; conditions: for volume of distribution: female BALB/c mice, 10 mg/kg i.v.; for plasma clearance / oral bioavailability / terminal half-life in plasma / terminal half-life in tissues / spleen to plasma ratio: mice; for plasma clearance / terminal half-life in plasma / terminal half-life in tissues / spleen to plasma ratio: 10 mg/kg; for oral bioavailability: 10 mg/kg i.v. and p.o.; for terminal half-life in plasma / terminal half-life in tissues: after i.v. administration; for spleen to plasma ratio: following i.v. dosing
[3] = tested on: panel of human cancer cell lines and human umbilical vein endothelial cells; assay: Antiproliferative GI50 assay, cell line panel; format: cell-based; conditions: 96 hours continuous exposure
Summary of the method: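 Tumor lines were grown in DMEM with 2 mmol/L glutamine, antibiotics and 10% FBS at 37°C in 5% CO2, and read by Alamar Blue or sulforhodamine B. Pooled HUVEC were used at passages 3 to 8 and read by an alkaline phosphatase assay. Exposure was continuous for 96 h. GI50 is the mean of three independent determinations.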

[4] = tested on: IGROV-1 human ovarian cancer xenografts; assay: IGROV-1 ovarian cancer xenograft efficacy study; format: in vivo, athymic mice; conditions: IGROV-1 xenografts
[5] = tested on: poly(ADP-ribose) polymerase cleavage in U87MG xenografts; assay: PARP cleavage in U87MG xenografts; format: in vivo, athymic mice; conditions: 4 hours after oral dosing with 25 to 150 mg/kg
[6] = tested on: AKT phosphorylation (Ser473, Thr308) in U87MG tumor xenografts; assay: Pharmacodynamic AKT phosphorylation in U87MG xenografts; format: in vivo, athymic mice
SNUC2B cells = assay: Antiproliferative GI50 assay, SNUC2B; format: cell-based; conditions: Homo sapiens, SNU-C2B, 96 h, read-out: antiproliferative GI50
Summary of the method: (§1)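 Cells grown in DMEM with 2 mmol/L glutamine, penicillin/streptomycin and 10% FBS at 37°C in 5% CO2, and mycoplasma-negative by PCR. Continuous 96 h exposure to test compound. Proliferation was read by Alamar Blue or sulforhodamine B, and GI50 was taken as the concentration giving 50% inhibition of proliferation.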

HCT116 cells = assay: Antiproliferative GI50 assay, HCT116; format: cell-based; conditions: Homo sapiens, HCT-116, 96 h, read-out: antiproliferative GI50
Summary of the method: as §1

[7] = mice, 10 mg/kg; cited from earlier work
LoVo cells = assay: Antiproliferative GI50 assay, LoVo; format: cell-based; conditions: Homo sapiens, 96 h, read-out: antiproliferative GI50
Summary of the method: as §1

[8] = tested on: phosphorylation of AKT (Thr308, Ser473) in U87MG cells; assay: Electrochemiluminescent immunoassay; format: cell-based, human; conditions: 2 or 8 h
Summary of the method: (§2)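 U87MG cells were seeded at 8 × 10^4 cells/mL and treated 48 h later for 2 or 8 h with 5 to 500 nmol/L inhibitor. Cells were lysed and freeze-thawed once at -80°C, and lysate went directly onto Meso Scale multiplex phospho/total plates with overnight sample incubation before secondary antibody. One well from each of three independent plates was read. IC50 is given as mean ±SD.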

[9] = tested on: phosphorylation of GSK3β Ser9 in U87MG cells; assay: Electrochemiluminescent immunoassay; format: cell-based, human
Summary of the method: as §2

[10] = tested on: phosphorylation of p70S6K Thr421/Ser424 in U87MG cells; assay: Electrochemiluminescent immunoassay; format: cell-based, human; conditions: at 2 hours and, more potently, at 8 hours
Summary of the method: as §2

[11] = tested on: phosphorylation of S6 ribosomal protein Ser235/Ser236 in U87MG cells; assay: Electrochemiluminescent immunoassay; format: cell-based, human; conditions: at 2 hours and, more potently, at 8 hours
Summary of the method: as §2

[12] = tested on: phosphorylation of GSK3β in U87MG tumor xenografts; assay: Pharmacodynamic GSK3β phosphorylation in U87MG xenografts; format: in vivo, athymic mice; conditions: 50 mg/kg b.i.d or 100 mg/kg u.i.d i.p. for 4 days
[13] = tested on: U87MG human glioblastoma xenografts; conditions: PTEN-null U87MG glioblastoma xenografts; cited from earlier work
[14] = tested on: AKT phosphorylation (Ser473, Thr308) in U87MG tumor xenografts; conditions: for a short time; cited from earlier work
[15] = tested on: forkhead transcription factor translocation; conditions: read-out: 50% inhibition of forkhead transcription factor translocation; previously reported; cited from earlier work
[16] = 25 mg/kg b.i.d i.p. for 14 days, 25 mg/kg
[17] = 50 mg/kg u.i.d i.p. for 14 days
[18] = 25 mg/kg oral daily for 13 days
[19] = 25 mg/kg daily p.o. for 19 days
[20] = 50 mg/kg b.i.d. i.p. for 14 days, 50 mg/kg
[21] = 50 mg/kg b.i.d or 100 mg/kg u.i.d i.p. for 4 days, at 1 hour

Chain of p110γ (P48736 whole entry, species assumed): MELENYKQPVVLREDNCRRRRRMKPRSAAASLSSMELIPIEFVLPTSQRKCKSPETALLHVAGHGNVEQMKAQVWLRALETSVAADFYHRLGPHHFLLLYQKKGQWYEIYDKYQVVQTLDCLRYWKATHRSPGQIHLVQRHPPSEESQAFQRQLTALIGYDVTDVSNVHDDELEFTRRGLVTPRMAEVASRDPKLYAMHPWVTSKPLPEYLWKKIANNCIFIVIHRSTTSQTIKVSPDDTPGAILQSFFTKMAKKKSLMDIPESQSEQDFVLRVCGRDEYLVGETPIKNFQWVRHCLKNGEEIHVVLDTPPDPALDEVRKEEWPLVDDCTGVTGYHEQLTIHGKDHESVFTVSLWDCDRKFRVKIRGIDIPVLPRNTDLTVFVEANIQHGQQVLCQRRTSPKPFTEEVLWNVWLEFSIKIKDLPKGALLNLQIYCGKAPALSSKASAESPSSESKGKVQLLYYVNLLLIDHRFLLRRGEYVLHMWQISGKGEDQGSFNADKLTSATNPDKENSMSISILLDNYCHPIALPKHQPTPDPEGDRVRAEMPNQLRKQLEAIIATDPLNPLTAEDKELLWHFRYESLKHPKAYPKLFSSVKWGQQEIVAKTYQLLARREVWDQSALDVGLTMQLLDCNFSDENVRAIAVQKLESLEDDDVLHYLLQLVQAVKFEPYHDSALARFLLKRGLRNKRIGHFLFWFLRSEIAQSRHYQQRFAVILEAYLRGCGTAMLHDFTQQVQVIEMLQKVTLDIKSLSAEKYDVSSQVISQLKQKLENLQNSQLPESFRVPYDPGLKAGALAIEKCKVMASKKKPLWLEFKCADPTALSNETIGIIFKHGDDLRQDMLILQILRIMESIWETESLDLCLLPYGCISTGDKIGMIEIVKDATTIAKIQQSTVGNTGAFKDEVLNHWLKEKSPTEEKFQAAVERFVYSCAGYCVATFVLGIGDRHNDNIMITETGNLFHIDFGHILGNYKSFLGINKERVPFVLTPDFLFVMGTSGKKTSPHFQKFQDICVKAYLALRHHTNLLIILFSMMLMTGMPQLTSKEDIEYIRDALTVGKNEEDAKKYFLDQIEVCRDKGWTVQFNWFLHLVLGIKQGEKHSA

In the case of `OCCN1CCN(Cc2cc3nc(-c4cccc(O)c4)nc(N4CCOCC4)c3s2)CC1` [PI-620], the IC50 (p110γ) is reported as over 300 nM, the “T/C (final tumor weights)” value [1, 16] is reported as 27% and 26.7% and the tumor growth inhibition [1, 16] is reported as 73% and 73.3%. The “T/C (final tumor weights)” value [1, 17] was 44.8%, the tumor growth inhibition [1, 17] was 55.2% and the tolerability of doses ([1]; athymic mice) was “very well tolerated”. For the same compound, the volume of distribution [2] was 206 mL, the plasma clearance [2] was “high” and the oral bioavailability [2] was under 10%. The “terminal half-life in plasma” value [2] was 0.9 h, the “terminal half-life in tissues” value [2] was 4.3 h and the “spleen to plasma ratio” value [2] was 13.9. For the same compound, the “growth inhibition potency in each cell line of the panel” value [3] was “submicromolar”.

For `CS(=O)(=O)N1CCN(Cc2cc3nc(-c4cccc5[nH]ncc45)nc(N4CCOCC4)c3s2)CC1` [GDC-0941, 2-(1H-Indazol-4)-6-(4-methanesulfonyl-piperazin-1-ylmethyl)-4-morpholin-4-yl-thieno[3,2-d]pyrimidine], the T/C [4, 18] was 50.5%, the tumor growth inhibition [4, 18] was 49.5% and the T/C ([4]; 150 mg/kg oral daily for 13 days) was 19.7%. For the same compound, the tumor growth inhibition ([4]; 150 mg/kg oral daily for 13 days, 150 mg/kg) was 80% and 80.3%, the “T/C (final tumor weights)” value [1, 19] was 23.4% and the tumor growth inhibition [1, 19] was 76.6%. For the same compound, the “T/C (final tumor weights)” value ([1]; 150 mg/kg daily p.o. for 19 days) was 2.3%, the tumor growth inhibition ([1]; 150 mg/kg daily p.o. for 19 days, 150 mg/kg) was 98% and 97.7% and the tolerability of therapy ([1]; athymic mice, 25 to 150 mg/kg daily p.o. for 19 days, all groups gained weight at similar rates to controls) was “well tolerated”. For the same compound, the “poly(ADP-ribose) polymerase cleavage in tumor samples” value [5] was “clear increase”, the “levels of activated AKT Ser473 in tumor” value ([6]; 150 mg/kg daily p.o. for 19 days, 4 hours after the last dose) was “undetectable” and the “duration of maintained inhibition of AKT Ser473 phosphorylation in tumor” value ([6]; oral dosing) was over 8 h. For the same compound, the GI50 (SNUC2B cells) was 1630 nM, the GI50 (HCT116 cells) was 905 nM and the oral bioavailability [7] was 78%. For the same compound, the GI50 (LoVo cells) was 180 nM.

With `CO[C@H]1C[C@@H]2CC[C@@H](C)[C@@](O)(O2)C(=O)C(=O)N2CCCC[C@H]2C(=O)O[C@H]([C@H](C)C[C@@H]2CC[C@@H](O)[C@H](OC)C2)CC(=O)[C@H](C)/C=C(\C)[C@@H](O)[C@@H](OC)C(=O)[C@H](C)C[C@H](C)/C=C/C=C/C=C/1C` [Rapamycin] the “effect on phosphorylation of AKT” value [8] was “did not affect”, the “effect on phosphorylation of GSK3β” value ([9]; 2 or 8 h) was “did not affect” and the “effect on phosphorylation of p70S6K” value [10] was “inhibited”. The “effect on phosphorylation of S6 ribosomal protein” value [11] was “inhibited”.

With `CN1CCN(Cc2cc3nc(-c4cccc(O)c4)nc(N4CCOCC4)c3s2)CC1` [PI-540] the IC50 (p110γ) was over 300 nM, the “fold less potent in inhibiting phosphorylation of GSK3β Ser9 compared with phosphorylation of AKT” value [9] was 10 fold and the “T/C (final tumor weights)” value [1, 20] was 34% and 33.9%. For the same compound, the tumor growth inhibition [1, 20] was 66% and 66.1%, the tolerability of doses ([1]; athymic mice) was “very well tolerated” and the “inhibition of phosphorylation on AKT Ser473 in tumor” value [6, 21] was over 50%. For the same compound, the “inhibition of phosphorylation on AKT Thr308 in tumor” value [6, 21] was over 50%, the volume of distribution [2] was 300 mL and the plasma clearance [2] was “high”. For the same compound, the oral bioavailability [2] was under 10%, the “terminal half-life in plasma” value [2] was 0.24 h and the “terminal half-life in tissues” value [2] was 7.6 h. The “spleen to plasma ratio” value [2] was 31, the “inhibition of phosphorylation of GSK3β in tumor” value [12] was “no detectable inhibition” and the “growth inhibition potency in each cell line of the panel” value [3] was “submicromolar”.

For `Oc1cccc(-c2nc(N3CCOCC3)c3oc4ncccc4c3n2)c1` [PI-103], the “growth inhibition in xenografts” value [13] is listed as over 50%, the GI50 (SNUC2B cells) is listed as 827 nM and the “inhibition of phosphorylation of AKT Ser473 in tumor” value [14] is listed as at most 50%. For the same compound, the GI50 (LoVo cells) was 22 nM and the IC50 [15] was 30 nM.
